Data taken from ChEMBL document CHEMBL1287649, “Synthesis and anti-tubercular and antimicrobial activities of some 2r,4c-diaryl-3-azabicyclo[3.3.1]nonan-9-one N-isonicotinoylhydrazone derivatives” (2010).
In brackets after ≈: the same amount, converted by molar mass. Activity calls are given as the source filed them. No cut-off for these calls is given here.

How the values were obtained:
[1] = system: Mycobacterium tuberculosis; assay: Antitubercular activity against Mycobacterium tuberculosis H37Rv ATCC 27294 assessed as reduction of relative light unit at 1 ug/ml after 72 hrs by luciferase reporter phage assay relative to control; format: functional, H37Rv ATTC 27294; set-up: scale not given: the % may be the effect or the level left
Procedure, shortened: (§1)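 Luciferase reporter phage assay. Luminescence (RLU) integrated for 10 s on a luminometer, in duplicate per sample and averaged. Percent RLU reduction calculated against untreated control. Run repeated if the control mean RLU was below 1000.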

[2] = system: Mycobacterium tuberculosis; assay: Antitubercular activity against Mycobacterium tuberculosis H37Rv ATCC 27294 assessed as reduction of relative light unit at 2 ug/ml after 72 hrs by luciferase reporter phage assay relative to control; format: functional, H37Rv ATTC 27294; set-up: scale not given: the % may be the effect or the level left; procedure, shortened: as §1
Bacillus subtilis [3] = assay: Antibacterial activity against Bacillus subtilis NCIM 2439 at 200 ug/ml after 24 hrs by twofold serial dilution method; format: functional, organism-based
Klebsiella pneumoniae [4] = assay: Antibacterial activity against Klebsiella pneumoniae at 200 ug/ml after 24 hrs by twofold serial dilution method; format: functional, organism-based
Escherichia coli [5] = assay: Antibacterial activity against Escherichia coli NCIM 2345 at 200 ug/ml after 24 hrs by twofold serial dilution method; format: functional, organism-based
Staphylococcus aureus = assay: Antibacterial activity against Staphylococcus aureus NCIM 2492 after 24 hrs by twofold serial dilution method; format: functional; settings: NCIM 2492, 24 h
Procedure, shortened: (§2)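 Two-fold serial dilution in nutrient broth; compounds from 1 mg mL^-1 DMSO stocks, 0.2 mL into 1.8 mL seeded broth, then six serial dilutions. Inoculum from 24-h nutrient agar cultures grown at 37 ± 1 °C, final 10⁵ cfu mL^-1, pH 7.4 ± 0.2. Incubated at 37 ± 1 °C. MIC read visually after 24 h. Seeded-broth and solvent controls included.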

Pseudomonas aeruginosa [6] = assay: Antibacterial activity against Pseudomonas aeruginosa NCIM 2035 after 24 hrs by twofold serial dilution method; format: functional; settings: NCIM 2035, 24 h; procedure, shortened: as §2
Candida albicans [7] = assay: Antifungal activity against Candida albicans-6 NCIM C27 at 200 ug/ml after 72 to 96 hrs by twofold serial dilution method; format: functional, organism-based
Candida albicans [8] = assay: Antifungal activity against Candida albicans NCIM C27 at 200 ug/ml after 72 to 96 hrs by twofold serial dilution method; format: functional, organism-based
Aspergillus niger = assay: Antifungal activity against Aspergillus niger NCIM 590 after 72 to 96 hrs by twofold serial dilution method; format: functional
Procedure, shortened: (§3)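 Two-fold serial dilution in Sabouraud dextrose broth; compounds from 1 mg mL^-1 DMSO stocks, 0.2 mL into 1.8 mL seeded broth, then six serial dilutions. Spores from 24-h to 7-day Sabouraud agar slants, final 1.1–1.5 × 10² cfu mL^-1, pH 7.4 ± 0.2. Incubated at 28 ± 1 °C. MIC read visually after 72–96 h. Seeded-broth and solvent controls included.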

Candida albicans [9] = assay: Antifungal activity against Candida albicans-51 NCIM C27 after 72 to 96 hrs by twofold serial dilution method; format: functional; procedure, shortened: as §3
Aspergillus flavus [10] = assay: Antifungal activity against Aspergillus flavus NCIM 539 at 200 ug/ml after 72 to 96 hrs by twofold serial dilution method; format: functional, organism-based
Bacillus subtilis [11] = assay: Antibacterial activity against Bacillus subtilis NCIM 2439 after 24 hrs by twofold serial dilution method; format: functional; settings: NCIM 2439, 24 h; procedure, shortened: as §2
Klebsiella pneumoniae [12] = assay: Antibacterial activity against Klebsiella pneumoniae after 24 hrs by twofold serial dilution method; format: functional; procedure, shortened: as §2
Escherichia coli [13] = assay: Antibacterial activity against Escherichia coli NCIM 2345 after 24 hrs by twofold serial dilution method; format: functional; settings: NCIM 2345, 24 h; procedure, shortened: as §2
Candida albicans [14] = assay: Antifungal activity against Candida albicans-6 NCIM C27 after 72 to 96 hrs by twofold serial dilution method; format: functional; procedure, shortened: as §3
Candida albicans [15] = assay: Antifungal activity against Candida albicans NCIM C27 after 72 to 96 hrs by twofold serial dilution method; format: functional; procedure, shortened: as §3
Aspergillus flavus [16] = assay: Antifungal activity against Aspergillus flavus NCIM 539 after 72 to 96 hrs by twofold serial dilution method; format: functional; procedure, shortened: as §3
Pseudomonas aeruginosa [17] = assay: Antibacterial activity against Pseudomonas aeruginosa NCIM 2035 at 200 ug/ml after 24 hrs by twofold serial dilution method; format: functional, organism-based

SMILES | Activity [1] [%] | Activity [2] [%] | Activity (Bacillus subtilis [3]) | Activity (Klebsiella pneumoniae [4]) | Activity (Escherichia coli [5]) | MIC (Staphylococcus aureus) [µg/mL] | MIC (Pseudomonas aeruginosa [6]) [µg/mL] | Activity (Candida albicans [7]) | Activity (Candida albicans [8]) | MIC (Aspergillus niger) [µg/mL] | MIC (Candida albicans [9]) [µg/mL] | Activity (Aspergillus flavus [10]) | MIC (Bacillus subtilis [11]) [µg/mL] | MIC (Klebsiella pneumoniae [12]) [µg/mL] | MIC (Escherichia coli [13]) [µg/mL] | MIC (Candida albicans [14]) [µg/mL] | MIC (Candida albicans [15]) [µg/mL] | MIC (Aspergillus flavus [16]) [µg/mL] | Activity (Pseudomonas aeruginosa [17])
O=C(N/N=C1\C2CCCC1[C@H](c1ccccc1)N[C@@H]2c1ccccc1)c1ccncc1 | 77.76 | 87.9 | inactive | inactive | inactive | 100 (≈ 244 µM) | 200 (≈ 487 µM) | inactive | inactive | 200 (≈ 487 µM) | 100 (≈ 244 µM) | inactive |  |  |  |  |  |  | 
COc1cccc([C@H]2N[C@@H](c3cccc(OC)c3)C3CCCC2/C3=N\NC(=O)c2ccncc2)c1 | 77.18 | 87.06 |  |  |  | 200 (≈ 425 µM) | 200 (≈ 425 µM) |  |  | 100 (≈ 213 µM) | 200 (≈ 425 µM) |  | 50 (≈ 106 µM) | 100 (≈ 213 µM) | 200 (≈ 425 µM) | 200 (≈ 425 µM) | 100 (≈ 213 µM) | 100 (≈ 213 µM) | 
CN[C@@H]1[C@H](O[C@H]2[C@H](O[C@H]3[C@H](O)[C@@H](O)[C@H](N=C(N)N)[C@@H](O)[C@@H]3N=C(N)N)O[C@@H](C)[C@]2(O)C=O)O[C@@H](CO)[C@H](O)[C@H]1O [STREPTOMYCIN] |  |  |  |  |  | 50 (≈ 86 µM) | 25 (≈ 43 µM) |  |  |  |  |  | 12.5 (≈ 21.5 µM) | 50 (≈ 86 µM) | 12.5 (≈ 21.5 µM) |  |  |  | 
O=C(N/N=C1\C2CCCC1[C@H](c1ccc(F)cc1)N[C@@H]2c1ccc(F)cc1)c1ccncc1 | 76.63 | 86.12 |  | inactive |  | 50 (≈ 112 µM) | 100 (≈ 224 µM) |  |  | 100 (≈ 224 µM) | 50 (≈ 112 µM) |  | 50 (≈ 112 µM) |  | 100 (≈ 224 µM) | 50 (≈ 112 µM) | 50 (≈ 112 µM) | 100 (≈ 224 µM) | 
Cc1ccc([C@H]2N[C@@H](c3ccc(C)cc3)C3CCCC2/C3=N\NC(=O)c2ccncc2)cc1 | 72.03 | 82.04 |  | inactive | inactive | 200 (≈ 456 µM) | 100 (≈ 228 µM) |  |  | 100 (≈ 228 µM) | 100 (≈ 228 µM) | inactive | 200 (≈ 456 µM) |  |  | 200 (≈ 456 µM) | 100 (≈ 228 µM) |  | 
C[C@@H]1[C@H](O)[C@@H](C)/C=C/C=C/C=C/C=C/C=C/C=C/C=C/[C@H](O[C@@H]2O[C@H](C)[C@@H](O)[C@H](N)[C@@H]2O)C[C@@H]2O[C@](O)(C[C@@H](O)C[C@@H](O)[C@H](O)CC[C@@H](O)C[C@@H](O)CC(=O)O[C@H]1C)C[C@H](O)[C@H]2C(=O)O [AMPHOTERICIN B] |  |  |  |  |  |  |  |  |  | 50 (≈ 54.1 µM) | 25 (≈ 27.1 µM) |  |  |  |  | 25 (≈ 27.1 µM) | 25 (≈ 27.1 µM) | 50 (≈ 54.1 µM) | 
O=C(N/N=C1\C2CCCC1[C@H](c1cccc(Cl)c1)N[C@@H]2c1cccc(Cl)c1)c1ccncc1 | 75.42 | 85.34 |  |  |  | 100 (≈ 209 µM) | 100 (≈ 209 µM) |  |  | 100 (≈ 209 µM) | 200 (≈ 417 µM) |  | 100 (≈ 209 µM) | 50 (≈ 104 µM) | 50 (≈ 104 µM) | 50 (≈ 104 µM) | 200 (≈ 417 µM) | 200 (≈ 417 µM) | 
CC1(C)S[C@@H]2[C@H](NC(=O)Cc3ccccc3)C(=O)N2[C@H]1C(=O)O [PENICILLIN G] |  |  |  |  |  | 12.5 (≈ 37.4 µM) | 50 (≈ 150 µM) |  |  |  |  |  | 25 (≈ 74.8 µM) | 12.5 (≈ 37.4 µM) | 50 (≈ 150 µM) |  |  |  | 
COc1ccc([C@H]2N[C@@H](c3ccc(OC)cc3)C3CCCC2/C3=N\NC(=O)c2ccncc2)cc1 | 73.07 | 83.02 |  |  |  | 100 (≈ 213 µM) |  |  |  | 200 (≈ 425 µM) | 100 (≈ 213 µM) |  | 200 (≈ 425 µM) | 200 (≈ 425 µM) | 100 (≈ 213 µM) | 100 (≈ 213 µM) | 200 (≈ 425 µM) | 200 (≈ 425 µM) | 
NNC(=O)c1ccncc1 [ISONIAZID] | 98.42 | 98.42 |  |  |  |  |  |  |  |  |  |  |  |  |  |  |  |  | 
O=C(N/N=C1\C2CCCC1[C@H](c1ccc(Cl)cc1)N[C@@H]2c1ccc(Cl)cc1)c1ccncc1 | 75.61 | 85.22 |  |  |  | 50 (≈ 104 µM) | 100 (≈ 209 µM) |  |  | 100 (≈ 209 µM) | 50 (≈ 104 µM) |  | 100 (≈ 209 µM) | 100 (≈ 209 µM) | 50 (≈ 104 µM) | 100 (≈ 209 µM) | 100 (≈ 209 µM) | 200 (≈ 417 µM) | inactive
